For series [1], the system named is Rattus norvegicus. Nature of the series: Blood pressure change in rats after oral administration of 50 mg/kg dose after 4 hours. In kind it is functional. The gist of the method: (§1)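 Restrained female Sprague–Dawley rats with indwelling aortic cannulas exteriorized at the nape; direct arterial pressure via transducer, mean pressure by electrical integration of phasic pressure. Readings before and 4 and 24 h after oral dosing (carboxymethylcellulose suspension, 10 mL/kg). Value is change in mean arterial pressure, averaged over two animals.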

Series [2] has as its system Rattus norvegicus. Nature of the series: Blood pressure change in rats after oral administration of 50 mg/kg dose after 24 hours. In kind it is functional. The gist of the method:
as §1

The species named for series [3] is Rattus norvegicus. Nature of the series: Diuretic activity in rats. In kind it is functional, Urine. The gist of the method: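 Male rats (~160 g) fasted 24 h, water withheld 1.5 h, both withheld during test. Gavage 25 mL/kg 0.9% saline with 0.5% carboxymethylcellulose containing compound at 40 mg/kg; urine collected 5 h in metabolism cages. Two-stage test, T/C urine volume per stage; active if product of stage T/Cs ≥3.34.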

The test system of series [4] is Rattus norvegicus. Nature of the series: Compound was tested for urinary volume excretion in conscious rat at the dose of 3.0 mg/kg expressed as urinary excretion in treated rats/urinary excretion in control rats. Conditions: in vivo. In kind it is ADME, organism-based, Urine. Also on record: dose 3 mg/kg. In outline: (§2)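 Male rats (~160 g) fasted 24 h, water withheld 1.5 h; oral gavage of compound (0.3-100 mg/kg) in 25 mL/kg saline with 0.5% carboxymethylcellulose; 5 h urine collection in metabolism cages. Urine volume, Na+ and K+ (flame photometry) expressed as treated/control excretion ratio.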

Series [5] is described as follows: Potassium salt excretion in conscious rat at the dose of 30 mg/kg expressed as urinary excretion in treated rats/urinary excretion in control rats. In kind it is ADME, organism-based, Urine. The arrangement: dose 30 mg/kg. Conditions: in vivo. In outline:
as §2

Series [6] in a line: Potassium salt excretion in conscious rat at the dose of 3.0 mg/kg expressed as urinary excretion in treated rats/urinary excretion in control rats. In kind it is ADME, organism-based, Urine. The arrangement: dose 3 mg/kg. Conditions: in vivo. In outline:
as §2

A short description of series [7]: Sodium salt excretion in conscious rat at the dose of 3.0 mg/kg expressed as urinary excretion in treated rats/urinary excretion in control rats. In kind it is ADME, organism-based, Urine. Conditions: in vivo. Also on record: dose 3 mg/kg. The gist of the method: as §2
Series [8] in a line: Sodium salt excretion in conscious rat at the dose of 10 mg/kg expressed as urinary excretion in treated rats/urinary excretion in control rats. In kind it is ADME, organism-based, Urine. Also on record: dose 10 mg/kg. As to conditions: in vivo. The gist of the method:
as §2

Series [9] relates to Rattus norvegicus. Nature of the series: Compound was tested for urinary volume excretion in conscious rat at the dose of 30 mg/kg expressed as urinary excretion in treated rats/urinary excretion in control rats. In kind it is ADME, organism-based, Urine. The arrangement: dose 30 mg/kg. Conditions: in vivo. The gist of the method: as §2
Series [10] can be described thus: Sodium salt excretion in conscious rat at the dose of 1.0 mg/kg expressed as urinary excretion in treated rats/urinary excretion in control rats. In kind it is ADME, organism-based, Urine. Also on record: dose 1 mg/kg. As to conditions: in vivo. In outline:
as §2

The nature of series [11]: Sodium salt excretion in conscious rat at the dose of 0.3 mg/kg expressed as urinary excretion in treated rats/urinary excretion in control rats. As to conditions: in vivo. In kind it is ADME, organism-based, Urine. Also on record: dose 0.3 mg/kg. The gist of the method: as §2
Series [12] in a line: Potassium salt excretion in conscious rat at the dose of 100 mg/kg expressed as urinary excretion in treated rats/urinary excretion in control rats. In kind it is ADME, organism-based, Urine. The arrangement: dose 100 mg/kg. Conditions: in vivo. In outline:
as §2

The test system of series [13] is Rattus norvegicus. Nature of the series: Compound was tested for urinary volume excretion in conscious rat at the dose of 10 mg/kg expressed as urinary excretion in treated rats/urinary excretion in control rats. As to conditions: in vivo. In kind it is ADME, organism-based, Urine. The arrangement: dose 10 mg/kg. The gist of the method:
as §2

In series [14] the test system is Rattus norvegicus. As to the kind of experiment: Compound was tested for urinary volume excretion in conscious rat at the dose of 100 mg/kg expressed as urinary excretion in treated rats/urinary excretion in control rats. In kind it is ADME, organism-based, Urine. Conditions: in vivo. Also on record: dose 100 mg/kg. The gist of the method: as §2
Series [15] deals with Rattus norvegicus. Nature of the series: Compound was tested for urinary volume excretion in conscious rat at the dose of 0.3 mg/kg expressed as urinary excretion in treated rats/urinary excretion in control rats. In kind it is ADME, organism-based, Urine. Also on record: dose 0.3 mg/kg. Conditions: in vivo. In outline:
as §2

Series [16] is described as follows: Sodium salt excretion in conscious rat at the dose of 30 mg/kg expressed as urinary excretion in treated rats/urinary excretion in control rats. In kind it is ADME, organism-based, Urine. Also on record: dose 30 mg/kg. Conditions: in vivo. In outline: as §2
A short description of series [17]: Potassium salt excretion in conscious rat at the dose of 1.0 mg/kg expressed as urinary excretion in treated rats/urinary excretion in control rats. In kind it is ADME, organism-based, Urine. The arrangement: dose 1 mg/kg. Conditions: in vivo. The gist of the method:
as §2

Series [18] can be described thus: Potassium salt excretion in conscious rat at the dose of 0.3 mg/kg expressed as urinary excretion in treated rats/urinary excretion in control rats. In kind it is ADME, organism-based, Urine. The arrangement: dose 0.3 mg/kg. As to conditions: in vivo. The gist of the method: as §2
The nature of series [19]: Sodium salt excretion in conscious rat at the dose of 100 mg/kg expressed as urinary excretion in treated rats/urinary excretion in control rats. In kind it is ADME, organism-based, Urine. Also on record: dose 100 mg/kg. Conditions: in vivo. The gist of the method:
as §2

Series [20] deals with Rattus norvegicus. As to the kind of experiment: Compound was tested for urinary volume excretion in conscious rat at the dose of 1.0 mg/kg expressed as urinary excretion in treated rats/urinary excretion in control rats. In kind it is ADME, organism-based, Urine. As to conditions: in vivo. Also on record: dose 1 mg/kg. The gist of the method: as §2
Series [21] is described as follows: Potassium salt excretion in conscious rat at the dose of 10 mg/kg expressed as urinary excretion in treated rats/urinary excretion in control rats. In kind it is ADME, organism-based, Urine. Also on record: dose 10 mg/kg. Conditions: in vivo. The gist of the method: as §2
The subject of series [22] is Rattus norvegicus. As to the kind of experiment: Inhibition of RPAR administered perorally at 25 mg/kg dose. In kind it is functional. As to conditions: route oral. The gist of the method: (§3)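 Male Wistar rats (180-200 g), 5-10/group, dosed orally (water with Tween-80 suspension) 1 h before iv sensitization with 1 mg bovine serum albumin; 24-h fasted. 60 min later subplantar challenge with 200 µg anti-BSA in left hindpaw. Paw swelling by mercury displacement plethysmography at 2 h post-challenge.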

Series [23] concerns Rattus norvegicus. Nature of the series: Inhibition of RPAR administered perorally at 50 mg/kg dose. In kind it is functional. Conditions: route oral. The gist of the method:
as §3

The test system of series [24] is Rattus norvegicus. As to the kind of experiment: Inhibition of RPAR administered perorally at 100 mg/kg dose. In kind it is functional. As to conditions: route oral. The gist of the method:
as §3

The results in this text go back to ChEMBL document CHEMBL1123346, “Pyrimidinones. 3. N-substituted 6-phenylpyrimidinones and pyrimidinediones with diuretic/hypotensive and antiinflammatory activity” (J Med Chem, 1986).

SMILES strings stand for the structures.

For `Cn1c(=O)[nH]c(-c2ccccc2)c(I)c1=O`, the MABP change in the series on Rattus norvegicus [1] came to 1 mmHg; with Rattus norvegicus [2] it was 4 mmHg.
Take `CN(C)c1nc(O)c(I)c(-c2ccccc2)n1`: the MABP change in the series with Rattus norvegicus [1] worked out at 1 mmHg; in the series on Rattus norvegicus [2], 2 mmHg.
For `CN(C)c1nc(O)c(Br)c(-c2ccccc2)n1` the same measures were 1 mmHg and 2 mmHg.
Take `C=CCn1c(N)nc(-c2ccccc2)c(I)c1=O`: the results for the MABP change with Rattus norvegicus [1] and in the series with Rattus norvegicus [2] were -6 mmHg and -10 mmHg, respectively. In the series listed under Rattus norvegicus [3], the Diuretic activity worked out at 5.09.
For `NS(=O)(=O)c1cc(C(=O)O)c(NCc2ccco2)cc1Cl` [FUROSEMIDE], the Urinary volume is on record as 1.3 in the series on Rattus norvegicus [4]; 4.7 with Rattus norvegicus [9]; 2.2 in the series on Rattus norvegicus [13]; 7.2 in the series with Rattus norvegicus [14]; 1.1 in the series with Rattus norvegicus [15]; 1.2 in the series with Rattus norvegicus [20]. In addition, the “K+ excretion” value in series [5] is 2.2; in series [6], 1.3; in series [12], 3.2; in series [17], 1; in series [18], 1; in series [21], 1.6. Besides, the “Na+ excretion” value in series [7] is recorded as 1.1; in series [8] it was 1.5; in [10] it was 1.1; in series [11] it was 1.1; in series [16], 3.1; in series [19], 4.5. Besides, the MABP change in the series with Rattus norvegicus [1] is on record as 1 mmHg; in the series with Rattus norvegicus [2], -3 mmHg. In the series listed under Rattus norvegicus [3], this molecule displayed a Diuretic activity of 31.25.
With `CC(=O)Nc1nc(O)c(Br)c(-c2ccccc2)n1`, the MABP change worked out at 4 mmHg in the series on Rattus norvegicus [1] and 1 mmHg in the series on Rattus norvegicus [2].
In the series with Rattus norvegicus [22], `Cn1c(-c2ccccc2)cc(=O)[nH]c1=O` returned an inhibition in vivo at 25 mg/kg of 27%. Besides, the MABP change is reported as 4 mmHg in the series with Rattus norvegicus [1] and 6 mmHg in the series with Rattus norvegicus [2]. Besides, in the series with Rattus norvegicus [23], at 50 mg/kg the inhibition in vivo was 47%. The molecule also had an inhibition in vivo at 100 mg/kg with Rattus norvegicus [24] of 79%.
`Cn1c(=O)cc(-c2ccccc2)[nH]c1=O`: the MABP change in the series with Rattus norvegicus [1] amounted to 0 mmHg; in the series with Rattus norvegicus [2] it was 6 mmHg.
Take `Cn1c(N)nc(-c2ccccc2)c(I)c1=O`: the Urinary volume stood at 1.6 with Rattus norvegicus [4]; 2.7 in the series on Rattus norvegicus [9]; 2.2 in the series on Rattus norvegicus [13]; 2 in the series on Rattus norvegicus [14]; 1.3 with Rattus norvegicus [15]; 1.4 in the series with Rattus norvegicus [20]. In addition, the “K+ excretion” value in [5] stood at 2.1; in [6] it was 1.2; in [12], 1.6; in series [17], 1.1; in series [18] it was 1.1; in series [21], 1.4. Further, the “Na+ excretion” value in [7] came to 1.6; in [8] it was 1.9; in series [10], 1.2; in series [11], 1.1; in series [16], 2.4; in series [19] it was 2.7. This molecule showed an inhibition in vivo at 25 mg/kg with Rattus norvegicus [22] of 18%. The MABP change with Rattus norvegicus [1] is on record as -6 mmHg; in the series with Rattus norvegicus [2], -13 mmHg. In the series listed under Rattus norvegicus [3], the Diuretic activity turned out to be 4.46. In the series with Rattus norvegicus [23], the inhibition in vivo at 50 mg/kg was found to be 30%. Further, in the series on Rattus norvegicus [24], the inhibition in vivo at 100 mg/kg is 79%.
With `CNc1nc(O)c(Br)c(-c2ccccc2)n1`, in the series with Rattus norvegicus [22], the inhibition in vivo at 25 mg/kg worked out at 42%. The same molecule came in with an inhibition in vivo at 50 mg/kg with Rattus norvegicus [23] of 78%. For the same molecule, the inhibition in vivo at 100 mg/kg in the series on Rattus norvegicus [24] came to 82%.
In the series with Rattus norvegicus [23], `Cn1c(-c2ccccc2)c(Br)c(=O)n(C)c1=O` had an inhibition in vivo at 50 mg/kg of 36%. This molecule displayed an inhibition in vivo at 100 mg/kg with Rattus norvegicus [24] of 59%.
